A selection: hits, their analogues and other compounds. The true share with any hit is near 2.9%.
CHO-K1 Ca antag: counter-screen for M1 antagonists: effect in parental CHO-K1 cells; ATP-induced calcium, Fluo-8 fluorescence; inhibition, % at 3 µM; 0.6% of 360,000 active; AID 602250;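 active = inhibition above a per-plate cutoff, the plate's mean sample inhibition plus 3 SD, cut at about 24% in these data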
OX1R antag-1: blocks the human orexin 1 receptor. inhibition, % at 6.6 µM. OX1R-expressing cells, FRET antagonist read-out. 1.8% of 330,000 active; in the data active = inhibition mostly above about 38%, no sharp cut-off; inactive = mostly below about 40%
Target sequence (O43613 whole entry, looked up): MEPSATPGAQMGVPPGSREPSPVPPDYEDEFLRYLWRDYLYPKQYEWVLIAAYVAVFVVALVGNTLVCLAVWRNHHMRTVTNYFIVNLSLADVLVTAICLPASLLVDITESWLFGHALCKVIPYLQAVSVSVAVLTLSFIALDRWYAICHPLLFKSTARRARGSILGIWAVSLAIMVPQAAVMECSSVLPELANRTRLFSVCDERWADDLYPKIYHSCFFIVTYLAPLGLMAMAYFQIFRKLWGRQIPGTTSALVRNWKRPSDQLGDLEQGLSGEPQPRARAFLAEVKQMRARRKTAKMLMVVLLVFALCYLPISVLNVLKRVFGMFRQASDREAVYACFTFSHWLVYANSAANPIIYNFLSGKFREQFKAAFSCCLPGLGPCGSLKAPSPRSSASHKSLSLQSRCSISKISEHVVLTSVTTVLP
M1 ag parental: counter-screen for M1 agonists: effect in parental CHO-K1 cells. Fluo-8 calcium fluorescence; scaled to maximal ATP response, vehicle zero. activation, % at 3 µM. 0.48% of 360,000 active; in the data active = activation above about 15%;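 also: untransfected CHO-K1 host cells lacking M1 receptor as counterscreen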
CHO-K1 Ca PAM: nonselective activator or artifact in parental CHO-K1 calcium assay; ATP EC20, Fluo-8 calcium fluorescence; 0% at ATP EC20, 100% at ATP max; activation, % at 3 µM; 0.02% of 360,000 active; AID 602247;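 active = activation above the run cutoff, the mean activation of all test compounds plus 3 SD, cut at about 40% in these data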;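 also: peak over basal fluorescence ratio in a 140 s read after ATP addition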
CHO parental Ca: counter-screen: ATP calcium response change in parental CHO cells; parental CHO-K1, ATP-induced calcium, Fluo-8 fluorescence; inhibition, % at 5.6 µM; 0.63% of 330,000 active; AID 463079;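 active = inhibition above that plate's mean sample inhibition plus 3 SD, cut at about 26% in these data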
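Measured by: calcium-sensitive Fluo-8 fluorescence / Test system: CHO parental line / Controls: ATP-challenged DMSO wells low, unchallenged DMSO wells high / Measure: % inhibition / Compound: single nominal dose of 5.6 µM per compound / Replicates: single well per compound, no replicates / Reagent: ATP as calcium-mobilizing challenge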
OX1R antag-2: human HCRTR1 antagonism | O43613 | CHO/OX1R cells, Fluo-8 calcium fluorescence, orexin A | inhibition, % at 5 µM | 0.43% of 330,000 active;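 active = inhibition above its plate's threshold, mean inhibition of all tested compounds on the plate plus 3 SD, cut at about 37% in these data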
Large screens that a line does not name were inactive.

O=C(COC(=O)C1CC2CCCC(C1)C2=O)Nc1cccc(F)c1 (stereo not drawn)	none
O=C(NCC1CCCN(C2Cc3ccccc3C2)C1)c1cccs1 (stereo not drawn)	none
COC1=CC(=O)c2ccccc2C1=O	OX1R antag-1 92
O=C(N/N=C/c1cc(Br)c(Br)o1)c1cc2ccccc2o1	OX1R antag-1 62
Cc1ccc(OCC(=O)Nc2sc3c(c2C#N)CC(C)(C)NC3(C)C)cc1	none
COc1ccc(C2CCCN2C(=O)Nc2ccc(F)cc2)cc1OC (stereo not drawn)	none
O=C(N/N=C/c1ccco1)C1CCCC1	none
NNC(=O)CS(=O)(=O)CS(=O)(=O)CC(=O)NN	CHO-K1 Ca antag 72
CN(CC(=O)Nc1ccccc1Cl)C(=O)CSc1ncc(C(F)(F)F)cc1Cl	none
Cc1ccc(NS(=O)(=O)c2ccc(C(=O)N3CCCC(C(F)(F)F)C3)cc2)cc1 (stereo not drawn)	M1 ag parental 39.0, OX1R antag-2 45.0
CC(=O)N1CCN(CC(=O)Nc2ccccc2C(=O)Nc2ccccc2)CC1	none
O=c1ccc2c(-c3ccccc3)c3ccc(O)cc3oc-2c1	CHO-K1 Ca antag 93, M1 ag parental 533, CHO parental Ca 101, OX1R antag-2 107
CN(c1ccccc1)S(=O)(=O)c1cccc(NC(=O)CN2CCCc3ccccc32)c1	M1 ag parental 15, CHO parental Ca 33
C=CCNC(=S)Nc1ccc(Cl)cc1F	M1 ag parental 16
O=C(Nc1ccc(C(=O)O)cc1)Nc1cccc([N+](=O)[O-])c1	none
Cc1nc2ccc([N+](=O)[O-])cc2[nH]1	none
O=C(Nc1ccc(-c2ccccc2)cc1)c1ccc2c(c1)S(=O)(=O)c1ccccc1C2=O	none
CCOc1ccc(NC(=O)CN(C)C(=O)c2cc(S(=O)(=O)N3CCCCCC3)ccc2OC)cc1OCC	none
COC(=O)c1sc(NC(=O)c2ccc(Cn3cc(Cl)cn3)o2)c(C#N)c1C	OX1R antag-1 72
FC(F)(F)c1cccc(-c2nc3nc(Cl)c(Cl)nc3[nH]2)c1	OX1R antag-1 40, M1 ag parental 18, CHO parental Ca 38
O=C(Nc1cccc([N+](=O)[O-])c1)Nc1cccc([N+](=O)[O-])c1	CHO parental Ca 33.8
CCOc1ccc(Cl)cc1CNCCCSc1ncccn1	M1 ag parental 19
CCCn1c(N)c(C(=O)CSc2nnc(N)s2)c(=O)[nH]c1=O	none
CCN(CC)C1=CC2=CC(=C(C#N)C#N)CCC2CC1 (stereo not drawn)	CHO-K1 Ca antag 67, M1 ag parental 99, CHO parental Ca 99, OX1R antag-2 107
Cc1nn(C(=O)c2cccc([N+](=O)[O-])c2)c(C)c1Sc1ccccc1	CHO-K1 Ca antag 26
CS(=O)(=O)c1ccc(Cl)c(NC(=O)C2CCCCN2S(=O)(=O)c2ccccc2)c1 (stereo not drawn)	none
Cc1ccc(S(=O)(=O)N2CCN(CCc3ccncc3)CC2)cc1	none
CC(C)(C)c1cc(C(=O)NNC(=O)Nc2cccc(Cl)c2)n(Cc2ccccc2)n1	CHO-K1 Ca antag 29.3
Cc1c(C(=O)N2CCCC2)sc(NC(=O)c2ccc(Cl)cc2)c1C#N	CHO-K1 Ca antag 24
COc1ccc(OC)c(NC(=O)COC(=O)CCNc2ccccc2OC)c1	OX1R antag-1 55
Cc1nn(CC(=O)Nc2ccc3c(c2)OCCO3)c(C)c1[N+](=O)[O-]	none
O=C(COC(=O)c1cc([N+](=O)[O-])ccc1N1CCOCC1)Nc1c(Cl)cccc1C(F)(F)F	none
S=c1nc2ccccc2c2nc(-c3ccccc3)[nH]n12	OX1R antag-1 65
O=C(Cn1cnc2c(nnn2Cc2ccccc2F)c1=O)N1CCN(c2ccccc2)CC1	none
CCCCn1c(N)c(N(CCOC)C(=O)c2cccc(S(=O)(=O)N3CCCCCC3)c2)c(=O)[nH]c1=O	none
COc1ccc(C(=O)NCC(c2ccco2)N2CCc3ccccc32)c(OC)c1 (stereo not drawn)	CHO-K1 Ca PAM 47.6
COc1ccc(C2CCc3cc(OC)c(OC)cc3C2NC=O)cc1OC (stereo not drawn)	none (no result: OX1R antag-1, CHO parental Ca, OX1R antag-2)
CCCCN(Cc1nc2ccccc2c(=O)[nH]1)C(=O)COc1ccc(F)cc1Cl	none
O=C(COC(=O)/C=C/c1ccc(Cl)cc1)NCc1cccs1	none (no result: OX1R antag-1, CHO parental Ca, OX1R antag-2)
CC(C)CC(NC(=O)C1CCCCC1)C(=O)NC(C)c1ccccc1 (stereo not drawn)	none
Oc1cc(NCCc2cccnc2)cc2cccnc12	OX1R antag-1 66.4
CCOc1ccc(NC(=O)c2ccccc2CO)cc1	CHO-K1 Ca antag 30
COc1ccccc1CC(=O)NNC(=O)CN(C)S(=O)(=O)c1ccc(Cl)cc1	none
O=C(CCNC(=O)c1ccco1)NNC(=O)c1ccc(Br)cc1	none (no result: OX1R antag-1, CHO parental Ca, OX1R antag-2)
COC(=O)c1cccc(NC(=O)/C=C/c2ccc3c(c2)OCO3)c1	OX1R antag-1 52
Cc1ccc(OCCCC(=O)Nc2ccc(Cl)c(S(=O)(=O)N3CCOCC3)c2)cc1	none
S=C(NCc1ccccc1)N1CCN(c2ccccc2)CC1	none
O=[N+]([O-])c1ccccc1S(=O)(=O)NCCSCc1ccco1	none
N#C/C(N=Nc1ccccc1O)=N\Nc1ccccc1O	M1 ag parental 16
CSc1cccc(NC(=O)C(=O)NCc2ccccc2)c1	CHO parental Ca 28
CCOc1ccccc1C(=O)Nc1ccc(NC(=O)c2ccccc2)cc1	none
O=C(NCc1ccccc1Cl)C1CCN(c2cnccn2)CC1	none
COc1ccc(NC(=O)C2Cc3c(-c4cccc(F)c4)ccnc3O2)cn1 (stereo not drawn)	none (no result: OX1R antag-1, CHO parental Ca, OX1R antag-2)
CC1CN(S(=O)(=O)c2cc(C(=O)N(CCc3ccccc3)Cc3ccccc3)ccc2Cl)CC(C)O1 (stereo not drawn)	none
Cc1ccc(OCc2cc(C(=O)NC3CCCCC3)no2)cn1	none
COC1CCCN(Cc2c(C(=O)N3CCN(C4CCCCC4)CC3)nc3ccccn23)C1 (stereo not drawn)	none
COc1cccc(NS(=O)(=O)c2ccc(-n3cccn3)cc2)c1	M1 ag parental 16.2
O=C(CSCC(=O)Nc1ccc2ccccc2c1)NCc1ccccc1	none
CCN(c1ccc(NC(=O)COC(=O)c2ccc([N+](=O)[O-])o2)cc1)C(C)C	none
O=C(N/N=C/c1ccc2nccnc2c1)c1ccncc1	OX1R antag-1 55.0
O=C(C1=C(O)C(=O)N(c2nccs2)C1c1ccccc1)c1cc2ccccc2o1 (stereo not drawn)	M1 ag parental 24.3, OX1R antag-2 51.7
CCOc1ccc2nc(NC(=O)c3ccc(C)o3)sc2c1	OX1R antag-1 37.7
O=C(COC(=O)c1cc(=O)[nH]c2ccccc12)c1cccs1	CHO-K1 Ca antag 30
Cc1ccc(NS(=O)(=O)c2ccc(-n3cccn3)cc2)nc1	CHO-K1 Ca antag 31.1
CN(c1ccccc1)S(=O)(=O)c1ccc(NC(=O)c2ccccc2)cc1	none
